Residues, ends and D or L forms follow the SMILES beside them. *: point of attachment. Boc = CC(C)(C)OC(=O)*
Assays:
[1] = target: T1, Replicase polyprotein 1ab (Severe acute respiratory syndrome coronavirus 2, UniProt P0DTD1); test: Inhibition of C-terminal His6-tagged recombinant SARS-CoV-2 MPro transfected in Escherichia coli BL21 (DE3) using Dabcyl-KTSAVLQSGFRKM-E(Edans)-NH2 as substrate preincubated for 15 mins followed by substrate addition measured after 30 mins by FRET assay
Method in brief: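 Recombinant Mpro (20 nM final) was preincubated 15 min at room temperature with compound.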

[2] = target: T1, Replicase polyprotein 1ab; test: Binding affinity to C-terminal His6-tagged recombinant SARS-CoV-2 MPro transfected in Escherichia coli BL21 (DE3) assessed as dissociation constant by Cheng-Prusoff equation analysis
SARS-CoV-2 [3] = test: Antiviral activity against SARS-CoV-2 UC-1074 infected in African green monkey Vero cells assessed as reduction in virus-induced cytopathic effect incubated for 5 days by microscopic analysis; type: functional, organism-based; settings: Severe acute respiratory syndrome coronavirus 2, UC-1074, Vero, 120 h
SARS-CoV-2 [4] = test: Antiviral activity against SARS-CoV-2 RG2674 infected in African green monkey Vero cells assessed as reduction in virus-induced cytopathic effect incubated for 5 days by microscopic analysis; type: functional, organism-based; settings: Severe acute respiratory syndrome coronavirus 2, RG2674, Vero, 120 h
Human betaherpesvirus 5 [5] = test: Antiviral activity against HCMV Davis infected in HELF cells assessed as reduction in viral replication; type: functional, organism-based; settings: Human betaherpesvirus 5, Davis
[6] = Stability of compound in PBS buffer at pH 7 at 25 to […] degreeC measured for 3 to 24 hrs by HPLC analysis; type: physicochemical; settings: time 3-24 hrs
Method in brief: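 Peptide at 0.3 mg/mL was held in PBS pH 7.0 at 25 °C and 37 °C for 24 h. The peptide peak area was followed by RP-HPLC on C18 with detection at 220 nm, sampled at 3, 6, 8 and 24 h.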

[7] = target: T1, Replicase polyprotein 1ab; test: Binding affinity to C-terminal His6-tagged recombinant SARS-CoV-2 MPro expressed in Escherichia coli BL21 (DE3) assessed as dissociation constant by ITC assay
Method in brief: (§1)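 E. coli BL21(DE3) Mpro, made untagged by 3C cleavage and SEC, was dialysed into 25 mM Tris-HCl pH 7.6, 20 mM NaCl, 1 mM TCEP. 20–25 µM protein in the cell was titrated with 160–250 µM compound at 28 °C, 0.5% DMSO on both sides, 2.5 µL injections every 180 s. One-site fit with stoichiometry fixed at 1 gave ΔH, ΔS and KD.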

Vero = test: Cytotoxicity against African green monkey Vero cells assessed as reduction in cell growth by Coulter counter analysis; type: toxicity, cell-based; settings: chlorocebus sabaeus
Method in brief: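 Mock-infected Vero CCL81 cultures were treated with the compound dilution series in DMEM 2% FCS for 5 days at 37 °C.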

SARS-CoV-2 [8] = test: Antiviral activity against SARS-CoV-2 NVDBB-2220 infected in African green monkey Vero cells assessed as reduction in virus-induced cytopathic effect incubated for 5 days by microscopic analysis; type: functional, organism-based; settings: Severe acute respiratory syndrome coronavirus 2, NVDBB-2220, Vero, 120 h
[9] = target: Replicase polyprotein 1ab (Severe acute respiratory syndrome coronavirus 2) (UniProt P0DTD1); test: Binding affinity to C-terminal His6-tagged recombinant SARS-CoV-2 MPro expressed in Escherichia coli BL21 (DE3) assessed as change in entropy by ITC assay; method in brief: as §1
[10] = target: Replicase polyprotein 1ab (Severe acute respiratory syndrome coronavirus 2) (UniProt P0DTD1); test: Binding affinity to C-terminal His6-tagged recombinant SARS-CoV-2 MPro expressed in Escherichia coli BL21 (DE3) assessed as change in gibbs free energy by ITC assay
Human alphaherpesvirus 3 [11] = test: Antiviral activity against thymidine kinase positive VZV OKA infected in HELF cells assessed as reduction in viral replication; type: functional, organism-based; settings: Human alphaherpesvirus 3, OKA
Human betaherpesvirus 5 [12] = test: Antiviral activity against HCMV AD-169 infected in HELF cells assessed as reduction in viral replication; type: functional, organism-based; settings: Human betaherpesvirus 5, AD-169, HELF
[13] = target: Replicase polyprotein 1ab (Severe acute respiratory syndrome coronavirus 2) (UniProt P0DTD1); test: Binding affinity to C-terminal His6-tagged recombinant SARS-CoV-2 MPro expressed in Escherichia coli BL21 (DE3) assessed as change in enthalpy by ITC assay; method in brief: as §1
Human alphaherpesvirus 3 [14] = test: Antiviral activity against thymidine kinase deficient VZV 07-1 infected in HELF cells assessed as reduction in viral replication; type: functional, organism-based; settings: Human alphaherpesvirus 3, 07-1, HELF
[15] = Cytotoxicity against African green monkey Vero cells assessed as change in cell morphology by microscopic analysis; type: toxicity, cell-based; settings: chlorocebus sabaeus
Method in brief: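 Vero CCL81 cells were run in parallel with the antiviral assay in DMEM 2% FCS for 5 days at 37 °C. The value is the minimum concentration causing a microscopically detectable change in cell morphology.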

[16] = Cytotoxicity against HELF cells assessed as change in cell morphology; type: toxicity, cell-based; settings: human

For `CC(=O)NCC(=O)N[C@@H](Cc1c[nH]cn1)C(=O)N[C@H](C=O)Cc1ccc(O)cc1` (Ac-Gly-His-Tyr-aldehyde), which IC50 [1] is on record?
Its IC50 is greater than 425 µM.

And the Kd [2]?
The Kd was greater than 213 µM.

Which EC50 (SARS-CoV-2 [3]) does the source give for Ac-GGVLVQPG-NH2 here?
The EC50 was 17.6 µM.

Which results are given for `CC(=O)NCC(=O)N[C@@H](Cc1ccccc1)C(=O)N[C@H](C=O)Cc1c[nH]cn1` (Ac-Gly-Phe-His-aldehyde)?
IC50 [1]: 2.51 µM; EC50 (SARS-CoV-2 [4]): > 100 µM; EC50 (Human betaherpesvirus 5 [5]): > 100 µM; Stability [6]: Stable; Kd [7]: 0.64 µM; CC50 (Vero): > 100 µM; EC50 (SARS-CoV-2 [8]): 40.3 µM; -TdeltaS [9]: 4.16 kcal/mol; deltaG [10]: -8.53 kcal/mol; EC50 (Human alphaherpesvirus 3 [11]): > 100 µM; EC50 (Human betaherpesvirus 5 [12]): > 20 µM; deltaH [13]: -12.7 kcal/mol; EC50 (Human alphaherpesvirus 3 [14]): > 100 µM; MCC [15]: ≥ 100 µM; Kd [2]: 1.26 µM; EC50 (SARS-CoV-2 [3]): 66.1 µM; MCC [16]: > 100 µM

With `CC(C)(C)OC(=O)NCC(=O)N[C@@H](Cc1ccccc1)C(=O)N[C@H](C=O)Cc1c[nH]cn1` (Boc-Gly-Phe-His-aldehyde) as the compound, how does the IC50 [1] read?
The IC50 was 6.49 µM.

And the EC50 (SARS-CoV-2 [4])?
Its EC50 is 84.9 µM.

What about the EC50 (Human betaherpesvirus 5 [5]) of the same compound?
The EC50 was greater than 100 µM.

And the Kd [7]?
Its Kd is 0.442 µM.

And the CC50 (Vero)?
Its CC50 is greater than 100 µM.

What about the EC50 (SARS-CoV-2 [8]) of the same compound?
The EC50 was 43.3 µM.

What about the -TdeltaS [9] of the same compound?
Its -TdeltaS is 5.78 kcal/mol.

What about the deltaG [10] of the same compound?
Its deltaG is -8.77 kcal/mol.

And the EC50 (Human alphaherpesvirus 3 [11])?
The EC50 was greater than 100 µM.

What about the EC50 (Human betaherpesvirus 5 [12]) of the same compound?
The EC50 was greater than 20 µM.

And the deltaH [13]?
The deltaH was -14.5 kcal/mol.

What about the EC50 (Human alphaherpesvirus 3 [14]) of the same compound?
The EC50 was greater than 100 µM.

And the MCC [15]?
The MCC was no less than 100 µM.

And the Kd [2]?
The Kd was 3.26 µM.

What about the EC50 (SARS-CoV-2 [3]) of the same compound?
Its EC50 is 50.2 µM.

And the MCC [16]?
Its MCC is greater than 100 µM.

For `CC(=O)NCC(=O)N[C@@H](Cc1ccc(O)cc1)C(=O)N[C@H](C=O)Cc1c[nH]cn1` (Ac-Gly-Tyr-His-aldehyde), which IC50 [1] is on record?
The IC50 was 198 µM.

What about the Kd [2] of the same compound?
The Kd was 98.9 µM.

For `CC(=O)NCC(=O)N[C@@H](Cc1c[nH]cn1)C(=O)N[C@H](C=O)Cc1c[nH]cn1` (Ac-Gly-His-His-aldehyde), which IC50 [1] is on record?
Its IC50 is greater than 213 µM.

And the Kd [2]?
Its Kd is greater than 107 µM.

With `Nc1nc2c(ncn2COCCO)c(=O)[nH]1` [ACYCLOVIR] as the compound, how does the MCC [16] read?
Its MCC is greater than 444 µM.

Source: ChEMBL document CHEMBL5247630, “Rational design of the zonulin inhibitor AT1001 derivatives as potential anti SARS-CoV-2” (Eur J Med Chem, 2022)
